Source: publication PMC3398233 (Chemical Research in Toxicology, 2012)
In brackets after ≈: the same amount, converted by molar mass. Several values for one entry are separate records, joined by “and”; a condition that tells them apart may be missing. Equal entries are not always repeated.

Key:
[1] = tested on: PCE; settings: DEHP 50 μM; cited from earlier work
[2] = tested on: PCE; assay: DEHP hydrolysis to MEHP by PCE; assay type: in vitro ADME, porcine; settings: 127 vs 1.08 pmol min^-1 mg protein^-1
[3] = tested on: hepatic porcine carboxylesterase; assay: Metabolism in purified hepatic porcine carboxylesterase; assay type: in vitro ADME; settings: Michaelis-Menten model, 10-min incubations
[4] = TBB/TBPH metabolism in human liver microsomes; assay type: in vitro ADME
[5] = tested on: fathead minnows (Pimephales promelas); settings: dietary exposure to commercial mixture containing TBB and TBPH; cited from earlier work
[6] = Solubility limit of TBB in incubation buffer; assay type: physicochemical; settings: potassium phosphate buffer, pH 7.4
Method in brief: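 Practical upper limit judged from kinetics incubations in 100 mM potassium phosphate (pH 7.4), glass tubes, shaking at 37°C, 10 min, nine concentrations 0.0078–31.1 μM. Dosing concentrations checked by LC/MS/MS (negative APCI, C18 column, isocratic 98% methanol). Limit taken as the highest concentration without unacceptably high variability in measured substrate concentration.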

[7] = cited from earlier work
[8] = Phase II metabolism; assay type: in vitro ADME, human; settings: HLM; for Phase II metabolites detected (glucuronidation): 2 mM UDPGA, alamethicin, MgCl2, 90 min; for loss of parent compound during Phase II incubation: glucuronidation cofactors, 90 min
[9] = Phase II metabolism; assay type: in vitro ADME, human; settings: cytosol, 90 min; for Phase II metabolites detected (sulfation, glutathione conjugation): PAPS or reduced glutathione; for loss of parent compound during Phase II incubation: sulfation / glutathione cofactors

For CCCCC(CC)COC(=O)c1ccccc1C(=O)OCC(CC)CCCC (stereo not drawn) [DEHP, bis(2-ethylhexyl) phthalate], the “MEHP formation rate from DEHP in PCE” value [1] is given as 127 pmol min^-1 mg protein^-1 and the “DEHP hydrolysis rate relative to TBPH hydrolysis rate in PCE” value [2] is given as “approximately 100 times”.

In the case of CCCCC(CC)COC(=O)c1cc(Br)c(Br)c(Br)c1Br (stereo not drawn) [TBB, 2-ethylhexyl-2,3,4,5-tetrabromobenzoate], the “Vmax for TBBA formation in PCE” value [3] is reported as 24.4 ± 2.6 nmol min^-1 mg protein^-1, the Km ([3]; read-out: Km for TBBA formation in PCE) is reported as 9.3 µM and ~10 µM and the “decrease of TBB during incubation (amount)” value ([4]; 60-min incubation, HLM 40 μg protein mL^-1, TBB 27.1 ± 1.3 μM) is reported as about 2.9 nmol. The “reduction in the concentration of TBB” value ([4]; 60-min incubations with HLM, metabolite identification, GC/MS) was 79.9 ± 4.6%, the “Vmax for TBBA formation in HLM” value ([4]; Michaelis-Menten model, 10-min incubations, 40 μg protein mL^-1, TBB 0.0078–31.1 μM) was 0.644 ± 0.144 nmol min^-1 mg protein^-1 and the “effect of NADPH on the formation rate of TBBA” value ([4]; NADPH 0, 0.3, 3.0 and 30 mM, data not shown) was “did not significantly affect”. The Km at 10 min ([4]; both, human, pH 7.4, Km for TBBA formation in HLM, Michaelis-Menten model, 10-min incubations, 40 μg protein mL^-1, TBB 0.0078–31.1 μM) was 11.1 ± 3.9 µM, the Km ([4]; read-out: Km for TBBA formation in HLM, Michaelis-Menten model, 10-min incubations, 40 μg protein mL^-1, TBB 0.0078–31.1 μM) was about 10 µM and the “metabolism in fathead minnows” value [5] was “metabolized to form unidentified brominated metabolites”. The solubility [6] was about 30 µM (≈ 16.5 µg/mL) and the “estimated log KOW” value [7] was 8.8.

With O=C(O)c1cc(Br)c(Br)c(Br)c1Br [TBBA, 2,3,4,5-tetrabromobenzoic acid] the “Phase II metabolites detected (glucuronidation)” value [8] was “no Phase II metabolites were detected”, the “loss of parent compound during Phase II incubation” value (from here on “loss”) [8] was “no significant losses” and the “Phase II metabolites detected (sulfation, glutathione conjugation)” value [9] was “no Phase II metabolites were detected”. The “loss” value [9] was “no significant losses”.

In the case of CCCCC(CC)COC(=O)c1c(Br)c(Br)c(Br)c(Br)c1C(=O)O (stereo not drawn) [TBMEHP, mono(2-ethylhexyl) 2,3,4,5-tetrabromophthalate], the “Phase II metabolites detected (glucuronidation)” value [8] is reported as “no Phase II metabolites were detected”, the “loss” value [8] is reported as “no significant losses” and the “Phase II metabolites detected (sulfation, glutathione conjugation)” value [9] is reported as “no Phase II metabolites were detected”. The “loss” value [9] was “no significant losses”.
